rCAG binder: molecules binding r(CAG) RNA repeats. inhibition, % at 3 µM. r(CAG) RNA repeat, TO-PRO-1 dye displacement fluorescence. 1.3% of 370,000 active. AID 651821;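 active = inhibition above the plate cutoff, the mean of all test compounds on that plate plus 3 SD, cut at about 35% in these data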;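 note: 0% = DMSO alone and 100% = 100 µM mitoxantrone as full dye displacement; higher means more dye released from RNA so lower well fluorescence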
TCR-CD3 inh: blocks the human TCR-CD3 interaction | TAMRA-labeled TCR probe fluorescence, biochemical | inhibition, % at 9.4 µM | 0.37% of 360,000 active | AID 651800; in the data active = inhibition above about 19%;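 note: recombinant mutant TCR 2C K166C tagged with TAMRA read by polarization; 0% = receptor in buffer alone and 100% = receptor with positive control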
mABHD4 FP: ABHD4 (mouse) inhibition, primary FP screen; AID 720543; Q8VD66; inhibition, % at 8.92 µM; purified mABHD4, FP-Rh probe fluorescence polarization; 0.54% of 370,000 active;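 active = inhibition exceeding the mean over every tested compound plus 3 SD, cut at about 30% in these data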;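 note: 0% = plate median of compound wells and 100% = S159A mutant with DMSO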
Target sequence (Q8VD66 whole entry, looked up): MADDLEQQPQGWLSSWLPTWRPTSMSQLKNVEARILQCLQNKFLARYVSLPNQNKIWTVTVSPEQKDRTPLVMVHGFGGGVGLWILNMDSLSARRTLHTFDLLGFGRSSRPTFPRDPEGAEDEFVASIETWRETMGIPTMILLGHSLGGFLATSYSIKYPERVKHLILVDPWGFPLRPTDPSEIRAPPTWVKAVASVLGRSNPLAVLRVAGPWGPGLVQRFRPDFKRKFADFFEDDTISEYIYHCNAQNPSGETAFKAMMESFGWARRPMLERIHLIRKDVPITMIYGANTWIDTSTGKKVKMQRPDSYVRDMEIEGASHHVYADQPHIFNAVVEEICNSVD
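system = mouse ABHD4 enzyme, wild type | medium = HEPES pH 7.0, NaCl, Pluronic buffer | also added = FP-Rh probe | incubation = Enzyme–compound pre-incubation 45 min, then probe 60 min, both 25 °C | technique = fluorescence polarization, excitation 525 nm, emission 598 nm, BODIPY TMR filters | controls = S159A mutant high control, sample median low control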
SIAE primary: human SIAE inhibition, primary screen. Q9HAT2. SIAE FP-Rh probe binding, fluorescence polarization. inhibition, % at 9.66 µM. 0.69% of 370,000 active;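 active = inhibition above a cutoff: mean of compounds within the control limits plus 3 SD of those, cut at about 17% in these data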;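 note: 0% = plate median of compound wells and 100% = probe without SIAE protein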
HTRA1 inh: HTRA1 (human) protease inhibition | Q92743 | recombinant HTRA1, FP-rhodamine activity-based probe, fluorescence polarization | inhibition, % at 5.96 µM | 0.5% of 340,000 active | AID 504803; in the data active = inhibition above about 36%;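 note: 0% = enzyme with DMSO and 100% = wells lacking enzyme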
rCAG bind conf: r(CAG) RNA repeat binding, confirmation; shares compounds with rCAG binder; TO-PRO-1 dye displacement fluorescence; inhibition, % at 3 µM; 70% of 4,300 active; AID 652065;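 active = inhibition above a per-plate cutoff, the mean inhibition of sample wells plus 3 SD, cut at about 35% in these data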;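 note: loss of TO-PRO-1 fluorescence as compound displaces dye from 1x1 AA loop RNA; 0% = DMSO only wells and 100% = 100 µM mitoxantrone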
DNA CAG counter: counter-screen for rCAG RNA binders: DNA CAG dye complex inhibitors | shares compounds with rCAG binder | d(CAG) DNA oligo TO-PRO-1 dye displacement, fluorescence | inhibition, % at 3 µM | 94% of 4,300 active;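 active = inhibition above its plate's cutoff, the mean test-well inhibition plus 3 SD, cut at about 4.8% in these data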;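 note: 0% = DNA dye mix with DMSO and 100% = 100 µM mitoxantrone; hits displace the dye from DNA and so lower well fluorescence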
DNA CAG DR: disrupts DNA CAG TO-PRO-1 complex in dose response | shares compounds with rCAG binder | IC50, µM | DNA CAG/GTC duplex TO-PRO-1 dye displacement fluorescence | 20% of 250 active | AID 686960; in the data active = IC50 below about 10 µM
* hit, by the source's call; i = inactive; . = no result shown. This is a sample that favours compounds with a hit; in the whole collection about 2.5% have one here.

SMILES | rCAG binder | TCR-CD3 inh | mABHD4 FP | SIAE primary | HTRA1 inh | rCAG bind conf | DNA CAG counter | others
COc1cccc(/C=C2\SC(N)=NC2=O)c1OS(=O)(=O)c1ccccc1 | 0 | -4 | 0 | -1 | -4 | . | .
Cc1cc(C)c2c(c1)N[C@H](c1cccs1)[C@@H]1CCO[C@H]21 | -7 | 6 | -3 | 13 | 1 | . | .
Brc1cc2c(cc1COc1ccc(-c3nn[nH]n3)cc1)OCO2 | 35* | 6 | -26 | -4 | -26 | 25 | 6.5*
O=[N+]([O-])c1ccccc1C=Nn1c(-c2cc(-c3ccccc3)n[nH]2)n[nH]c1=S | 47* | . | 15 | 2 | . | 53* | 19*
CC(=O)Nc1ccc(S(=O)(=O)Nc2nc3ccccc3nc2Nc2cccc(O)c2)cc1 | 59* | 2 | 18 | 3 | 5 | 46* | 12*
O=C1CSC(c2ccccn2)N1c1cccc(Cl)c1 (stereo unspecified) | -1 | -8 | -3 | -7 | -3 | . | .
Oc1c(Br)cc(C=Nc2ccc3nc(-c4ccccc4)[nH]c3c2)c(O)c1Br | 46* | 16 | 31* | 18* | . | 56* | 25*
CCN(CC)S(=O)(=O)c1ccc(N2CCOCC2)c(NS(=O)(=O)c2ccc(Cl)s2)c1 | 44* | -2 | 5 | 0 | 0 | 39* | 10*
O=C(CCc1c[nH]c2ccccc12)NC(Cc1ccccc1)C(=O)O (stereo unspecified) | 36* | 6 | -1 | 4 | 7 | 4 | 1
Cc1ccc(S(=O)(=O)N2[C@@H](c3ccc(C(C)(C)C)cc3)C(C(=O)O)=CC[C@H]2c2cccs2)cc1 | 81* | 1 | 12 | -7 | -40 | 73* | 34* | DNA CAG DR=9.5*
O=C(O)c1c2c(nc3ccc(S(=O)(=O)N4CCC(C(=O)NCc5ccc(Cl)cc5)CC4)cc13)CCCC2 | 42* | 2 | 9 | 5 | 2 | 40* | 13*
CC1(C)c2ccccc2N2CC(=O)NC21/C=C/c1ccco1 (stereo unspecified) | 8 | 1 | -18 | 2 | -2 | . | .
COc1ccc(O)c(C(=O)c2cnc3nc4ccccc4n3c2)c1 | 40* | -11 | -10 | -13 | -20 | 17 | 6.5*
Cc1ccc(NC(=O)CSc2sc3c(O)cc(=O)[nH]c3c2C#N)c(F)c1 | 45* | 9 | -2 | -30 | -26 | 26 | 11*
COc1ccc(OCC(=O)Nc2nnc(S(=O)(=O)N3CCCCCC3)s2)cc1 | 40* | 3 | 0 | 3 | 0 | 28 | 7.5*
COc1ccc(/C=N/NC(=O)c2ccc(O)cc2O)cc1CSc1ccccn1 | 36* | 14 | -51 | 8 | -14 | 32 | 12*
CC(C)COC(=O)OCN1C(=O)CN(CCN2CC(=O)N(COC(=O)OCC(C)C)C(=O)C2)CC1=O | -1 | 3 | 7 | -3 | -4 | . | .
CC(=O)NC(NC(=S)Nc1ccc(S(N)(=O)=O)cc1)C(Cl)(Cl)Cl (stereo unspecified) | 3 | -3 | -6 | -5 | 9 | . | .
O=C(Nc1nc2ccccc2[nH]1)c1ccc(F)c(S(=O)(=O)N2CCOCC2)c1 | 5 | 3 | 0 | -3 | -4 | . | .
Cc1ccc(N2C(=O)c3cccc4c(N)ccc(c34)C2=O)c2cccnc12 | -251 | 13 | 4 | -38 | 11 | . | .
S=c1[nH]nc(-c2cc(-c3ccccc3)n[nH]2)n1/N=C/c1c(Cl)cccc1Cl | 43* | -2 | 8 | -16 | -10 | 68* | 29*
CCCC(C(=O)NC(C)(C)C)N(Cc1ccc(F)cc1)C(=O)c1snc(C(N)=O)c1N (stereo unspecified) | -7 | 3 | 1 | 2 | -6 | . | .
C=CCn1c(SCC(=O)NC(N)=O)nnc1-c1cc2c(s1)CCC(CC)C2 (stereo unspecified) | -5 | -6 | -13 | 3 | -8 | . | .
COc1cc(/C=C2\SC(=O)NC2=O)ccc1Oc1ccc([N+](=O)[O-])cc1[N+](=O)[O-] | 52* | 6 | -18 | -17 | -9 | 72* | 33* | DNA CAG DR=i
Cc1ccccc1S(=O)(=O)NC(=O)C1(C)CCN1C(=O)C1(c2ccc(Cl)cc2)CCC1 (stereo unspecified) | 48* | 1 | -5 | 0 | . | 37* | 8.8*
SMILES | rCAG binder | TCR-CD3 inh | mABHD4 FP | SIAE primary | HTRA1 inh | rCAG bind conf | DNA CAG counter | others
CC1(/[N+]([O-])=C/c2cccc(Cl)c2)CCCCC1=O (stereo unspecified) | -2 | 0 | 2 | -8 | 3 | . | .
CC(C)(C)c1ccc(/C=N/Nc2nncn2N)cc1 | -4 | -9 | 1 | 6 | -5 | . | .
CCOc1ccc(-n2c(SCC(=O)Nc3ccc(S(=O)(=O)Nc4cc(C)nc(C)n4)cc3)nnc2-c2ccc(OC)cc2)cc1 | 41* | . | -20 | -9 | . | 44* | 15*
CCOc1ccc(-n2c(=S)sc3c(=O)[nH]c(SCC(=O)N4CCC(C)CC4)nc32)cc1 | 15 | 0 | 1 | 1 | -5 | . | .
COC(=O)[C@H](CCSC)NC(=O)Cn1ccc(NC(=O)OCc2ccccc2)nc1=O | 3 | 3 | 3 | -6 | 3 | . | .
CCCN(CCC)C(=S)NC1CC2C=CC1C2 (stereo unspecified) | -6 | -6 | -1 | -9 | -2 | . | .
COc1ccc(S(=O)(=O)Nc2ccc(N3CCOCC3)cc2)cc1[N+](=O)[O-] | -2 | 2 | 0 | -2 | 3 | . | .
Cc1noc(NS(=O)(=O)c2ccc(N/C=C\C(=O)c3ccc4c(c3)OCO4)cc2)c1C | 44* | 8 | -11 | 2 | 4 | 43* | 14*
N/C(=N\OC(=O)c1ccco1)c1ccccn1 | 0 | 2 | 5 | 1 | -2 | . | .
COc1ccccc1NC(=O)N1CCN(S(C)(=O)=O)CC1 | 2 | -2 | -6 | -8 | -1 | . | .
CC(c1ccccc1)N1C(=O)c2ccc(C(=O)Nc3ccc(Br)cc3C(=O)O)cc2C1=O (stereo unspecified) | 52* | 5 | -21 | -11 | -49 | 81* | 77*
COc1cc(/C=C2/C(=O)c3cccc([N+](=O)[O-])c3C2=O)c(Br)cc1O | 60* | -7 | 46* | -15 | 30 | 89* | 62*
Cc1ccc([C@@H]2CC=C(C(=O)O)[C@H](c3ccccc3F)N2S(=O)(=O)c2ccc(C)cc2)cc1 | 61* | 4 | 12 | 2 | -14 | 55* | 21*
CCOC(=O)c1ccc(S(=O)(=O)Nc2nc3cc(S(=O)(=O)NC4=NCCCCC4)ccc3s2)cc1 | 59* | -4 | -3 | -1 | -10 | 56* | 23*
Cc1noc(NS(=O)(=O)c2ccc(NC(=O)C(C)(C)C)cc2)c1C | 2 | 0 | 4 | 10 | 2 | . | .

High-throughput results: PubChem BioAssay, The Scripps Research Institute Molecular Screening Center
